Laboratory results from paper PMC9780517 (Experimental and Therapeutic Medicine, 2022).
Entries after “also recorded” stand apart in the source; their conditions may differ.

Assays:
[1] = system: hiPSC-CMs; assay: Myocardial cell activity; assay type: cell-based, human; conditions: for Effect on Ampl (cell activity / cell viability) / Effect on BPM (beats per minute): concentration relative to ETPC
Outline: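 Human iPSC-derived cardiomyocytes (mostly ventricular; four batches) were grown 14-21 days on fibronectin-coated impedance/field-potential sensor plates at 37°C, 5% CO2. The medium was changed on dosing day, and test compound was added 3-4 h later, with 0.1% DMSO as control. Reads were taken every 30 min for 2 h, then every 2 h for >24 h. There were 3-4 concentrations, triplicate wells each. Ampl and BPM were normalized to pre-dose values.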

[2] = after intravenous administration; cited from earlier work
[3] = system: hiPSC-CMs; assay: Field potential; assay type: cell-based, human; conditions: for FPDc prolongation (in words): concentration relative to ETPC
[4] = ref 21 (Blinova et al); cited from earlier work

Row | SMILES | Effect on Ampl (cell activity / cell viability) [1] | Effect on BPM (beats per minute) [1] | Arrhythmia-like waveforms (in words) [3] | other results
1 | CCCCc1oc2ccccc2c1C(=O)c1cc(I)c(OCCN(CC)CC)c(I)c1 [Amiodarone] | decreased the cell activity of cardiomyocytes at concentrations greater than ETPC | decreased BPM at a concentration greater than ETPC |  | TdP incidence [2]: ~ 15%
2 | COc1ccc(CCN2CCC(Nc3nc4ccccc4n3Cc3ccc(F)cc3)CC2)cc1 [Astemizole] | decreased the activity of cardiomyocytes at a concentration higher than ETPC | decrease BPM | caused arrhythmia-like waveforms | 
3 | CN1CCN(CCCCN2C(=O)CN(/N=C/c3ccc(-c4ccc(Cl)cc4)o3)C2=O)CC1 [Azimilide] |  |  | induce arrhythmia-like waveforms | FPDc prolongation (in words) [3]: FPDc prolongation at concentrations lower than ETPC
4 | CC(C)COCC(CN(Cc1ccccc1)c1ccccc1)N1CCCC1 (stereo not drawn) [Bepridil] |  |  | induce arrhythmia-like waveforms | Concentration at which arrhythmia-like waveforms were observed [3]: 312.5 times of the ETPC; FPDc prolongation (in words) [3]: not induce FPDc prolongation; also recorded: no FPDc prolongation was observed; Predicted risk, LR model of Blinova et al [4]: low-risk
5 | CN(C)CCCN1c2ccccc2Sc2ccc(Cl)cc21 [Chlorpromazine] | decreased the activity of cardiomyocytes at a concentration higher than ETPC | decrease BPM |  | Predicted risk, LR model of Blinova et al [4]: low-risk
6 | COc1cc(N)c(Cl)cc1C(=O)NC1CCN(CCCOc2ccc(F)cc2)CC1OC (stereo not drawn) [Cisapride] | decreased the activity of cardiomyocytes at a concentration higher than ETPC | decrease BPM |  | 
7 | CC[C@H]1OC(=O)[C@H](C)[C@@H](O[C@H]2C[C@@](C)(OC)[C@@H](O)[C@H](C)O2)[C@H](C)[C@@H](O[C@@H]2O[C@H](C)C[C@H](N(C)C)[C@H]2O)[C@](C)(OC)C[C@@H](C)C(=O)[C@H](C)[C@@H](O)[C@]1(C)O [Clarithromycin] | decreased the activity of cardiomyocytes at a concentration higher than ETPC | decrease BPM |  | FPDc prolongation (in words) [3]: no FPDc prolongation was observed; also recorded: FPDc showed shortening; FPDc prolongation at the highest concentration ([3]; highest concentration of 100 µM, repeated in triplicate): no FPDc prolongation was observed
8 | CN1CCN(C2=Nc3cc(Cl)ccc3Nc3ccccc32)CC1 [Clozapine] |  |  | caused arrhythmia-like waveforms | Concentration at which FPDc prolongation was observed [3]: 42 % of the ETPC
9 | COc1ccc([C@@H]2Sc3ccccc3N(CCN(C)C)C(=O)[C@@H]2OC(C)=O)cc1 [Diltiazem] | decreased the activity of cardiomyocytes at a concentration higher than ETPC | BPM was decreased |  | 
10 | CC(C)N(CCC(C(N)=O)(c1ccccc1)c1ccccn1)C(C)C (stereo not drawn) [Disopyramide] | decreased cell activity at concentrations less than ETPC |  | induce arrhythmia-like waveforms | FPDc prolongation (in words) [3]: FPDc prolongation at concentrations lower than ETPC
11 | CN(CCOc1ccc(NS(C)(=O)=O)cc1)CCc1ccc(NS(C)(=O)=O)cc1 [Dofetilide] |  |  | no arrhythmia-like events were observed; also recorded: No arrhythmia-like waveforms were observed | Concentration at which arrhythmia-like waveforms were observed [3]: > 150 times of the ETPC; FPDc prolongation (in words) [3]: FPDc prolongation at concentrations higher than ETPC; Beating of the cells at the maximum concentration ([1]; 0.3 µm (150 times of the ETPC)): cells stopped beating
12 | O=c1[nH]c2ccccc2n1CCCN1CCC(n2c(=O)[nH]c3cc(Cl)ccc32)CC1 [Domperidone] |  |  | caused arrhythmia-like waveforms | 
13 | O=C(CCCN1CC=C(n2c(=O)[nH]c3ccccc32)CC1)c1ccc(F)cc1 [Droperidol] | decreased the activity of cardiomyocytes at a concentration higher than ETPC | decrease BPM | caused arrhythmia-like waveforms | 
14 | O=C(NCC1CCCCN1)c1cc(OCC(F)(F)F)ccc1OCC(F)(F)F (stereo not drawn) [Flecainide] |  |  |  | Concentration at which arrhythmia-like waveforms were observed [3]: 1.33 times of the ETPC
15 | CCCCCCCN(CC)CCCC(O)c1ccc(NS(C)(=O)=O)cc1 (stereo not drawn) [Ibutilide] | decreased cell activity at concentrations less than ETPC | BPM decrease at concentrations less than ETPC | induce arrhythmia-like waveforms | Concentration at which arrhythmia-like waveforms were observed [3]: 10 % of the ETPC; FPDc prolongation (in words) [3]: FPDc prolongation at concentrations lower than ETPC
16 | CCOC(=O)N1CCC(=C2c3ccc(Cl)cc3CCc3cccnc32)CC1 [Loratadine] | decreased the activity of cardiomyocytes at a concentration higher than ETPC |  |  | 
17 | CCC(=O)C(CC(C)N(C)C)(c1ccccc1)c1ccccc1 (stereo not drawn) [Methadone] | decreased the cell activity of cardiomyocytes at concentrations greater than ETPC | decreased BPM at a concentration greater than ETPC |  | 

Row | SMILES | Effect on Ampl (cell activity / cell viability) [1] | Effect on BPM (beats per minute) [1] | Arrhythmia-like waveforms (in words) [3] | other results
18 | COCCc1ccc(OCC(O)CNC(C)C)cc1 (stereo not drawn) [Metoprolol] | decreased the activity of cardiomyocytes at a concentration higher than ETPC | BPM was decreased |  | Concentration at which FPDc prolongation was observed [3]: 6 % of the ETPC
19 | Cc1cccc(C)c1OCC(C)N (stereo not drawn) [Mexiletine] | decreased the activity of cardiomyocytes at a concentration higher than ETPC | BPM was decreased |  | Concentration at which FPDc prolongation was observed [3]: 1.2 times of the ETPC
20 | COc1c(N2C[C@@H]3CCCN[C@@H]3C2)c(F)cc2c(=O)c(C(=O)O)cn(C3CC3)c12 [Moxifloxacin] |  | decreased BPM at a concentration greater than ETPC |  | 
21 | NC(=O)c1cccnc1 [Nicotinamide] | decreased the cell activity of cardiomyocytes at concentrations greater than ETPC | decreased BPM |  | 
22 | COC(=O)C1=C(C)NC(C)=C(C(=O)OC)C1c1ccccc1[N+](=O)[O-] [Nifedipine] | decreased the activity of cardiomyocytes at a concentration higher than ETPC |  |  | 
23 | CCOC(=O)C1=C(C)NC(C)=C(C(=O)OC)C1c1cccc([N+](=O)[O-])c1 (stereo not drawn) [Nitrendipine] | decreased the activity of cardiomyocytes at a concentration higher than ETPC |  |  | Concentration at which arrhythmia-like waveforms were observed [3]: 331.1 times of the ETPC
24 | Cc1nccn1CC1CCc2c(c3ccccc3n2C)C1=O (stereo not drawn) [Ondansetron] | decreased the activity of cardiomyocytes at a concentration higher than ETPC | decrease BPM | caused arrhythmia-like waveforms | Concentration at which arrhythmia-like waveforms were observed [3]: 81 % of the ETPC
25 | O=c1[nH]c2ccccc2n1C1CCN(CCCC(c2ccc(F)cc2)c2ccc(F)cc2)CC1 [Pimozide] | decreased the activity of cardiomyocytes at a concentration higher than ETPC | decrease BPM | caused arrhythmia-like waveforms | 
26 | C=C[C@H]1C[N@@]2CC[C@H]1C[C@@H]2[C@@H](O)c1ccnc2ccc(OC)cc12 [Quinidine] | decreased cell activity at concentrations less than ETPC | BPM decrease at concentrations less than ETPC | induce arrhythmia-like waveforms | FPDc prolongation (in words) [3]: FPDc prolongation at concentrations lower than ETPC
27 | COc1ccccc1OCC(O)CN1CCN(CC(=O)Nc2c(C)cccc2C)CC1 (stereo not drawn) [Ranolazine] |  |  |  | Concentration at which FPDc prolongation was observed [3]: 51 % of the ETPC; Concentration at which arrhythmia-like waveforms were observed [3]: 15.4 times of the ETPC
28 | Cc1nc2n(c(=O)c1CCN1CCC(c3noc4cc(F)ccc34)CC1)CCCC2 [Risperidone] | decreased the activity of cardiomyocytes at a concentration higher than ETPC | decrease BPM | caused arrhythmia-like waveforms | Concentration at which arrhythmia-like waveforms were observed [3]: 555.6 times of the ETPC; Predicted risk, LR model of Blinova et al [4]: low-risk
29 | CC(C)NCC(O)c1ccc(NS(C)(=O)=O)cc1 (stereo not drawn) [Sotalol] |  | BPM decrease at concentrations less than ETPC | induce arrhythmia-like waveforms | FPDc prolongation (in words) [3]: FPDc prolongation at concentrations lower than ETPC
30 | CC/C(=C(\c1ccccc1)c1ccc(OCCN(C)C)cc1)c1ccccc1 [Tamoxifen] | decreased the activity of cardiomyocytes at a concentration higher than ETPC | BPM was decreased |  | Concentration at which arrhythmia-like waveforms were observed [3]: 142.9 times of the ETPC
31 | CC(C)(C)c1ccc(C(O)CCCN2CCC(C(O)(c3ccccc3)c3ccccc3)CC2)cc1 (stereo not drawn) [Terfenadine] | decreased the activity of cardiomyocytes at a concentration higher than ETPC | decrease BPM |  | 
32 | COc1cc2c(Nc3ccc(Br)cc3F)ncnc2cc1OCC1CCN(C)CC1 [Vandetanib] |  | BPM decrease at concentrations less than ETPC | induce arrhythmia-like waveforms | FPDc prolongation (in words) [3]: FPDc prolongation at concentrations higher than ETPC
33 | COc1ccc(CCN(C)CCCC(C#N)(c2ccc(OC)c(OC)c2)C(C)C)cc1OC (stereo not drawn) [Verapamil] | decreased the activity of cardiomyocytes at a concentration higher than ETPC |  |  | 
